Our source for the Activity and inhibition values is ChEMBL document CHEMBL1153234, “Synthesis and biological evaluation of nitrogen-containing chalcones as possible anti-inflammatory and antioxidant agents” (Bioorg Med Chem Lett, 2010).

SMILES strings stand for the structures. Calls of active or inactive are those of the source. No cut-off for these calls is given here.

In assay [1] the test system is Radical scavenging activity. The experiment in a line: Antioxidant activity assessed as DPPH radical scavenging activity at 10 uM. The format is functional. The gist of the method:
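Test sample from a 1 mM stock in absolute ethanol was mixed with DPPH radical (10^-4 M in absolute ethanol). Absorbance was read at 517 nm after 20 min. Quercetin served as reference. Values are means of n = 2.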

Assay [2] in a line: Inhibition of trypsin at 10 uM. The gist of the method: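 Trypsin (0.075 mg/mL) was preincubated 20 min with test sample from a 1 mM stock. The reaction was stopped with 5% trichloroacetic acid and centrifuged. Acid-soluble protein was measured by the Lowry method. Salicylic acid (10^-6 M) was the reference. Values are means of n = 2.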
The target of assay [3] is T1, Prostaglandin G/H synthase 2 (Ovis aries) (UniProt P79208).
T1 sequence (whole entry): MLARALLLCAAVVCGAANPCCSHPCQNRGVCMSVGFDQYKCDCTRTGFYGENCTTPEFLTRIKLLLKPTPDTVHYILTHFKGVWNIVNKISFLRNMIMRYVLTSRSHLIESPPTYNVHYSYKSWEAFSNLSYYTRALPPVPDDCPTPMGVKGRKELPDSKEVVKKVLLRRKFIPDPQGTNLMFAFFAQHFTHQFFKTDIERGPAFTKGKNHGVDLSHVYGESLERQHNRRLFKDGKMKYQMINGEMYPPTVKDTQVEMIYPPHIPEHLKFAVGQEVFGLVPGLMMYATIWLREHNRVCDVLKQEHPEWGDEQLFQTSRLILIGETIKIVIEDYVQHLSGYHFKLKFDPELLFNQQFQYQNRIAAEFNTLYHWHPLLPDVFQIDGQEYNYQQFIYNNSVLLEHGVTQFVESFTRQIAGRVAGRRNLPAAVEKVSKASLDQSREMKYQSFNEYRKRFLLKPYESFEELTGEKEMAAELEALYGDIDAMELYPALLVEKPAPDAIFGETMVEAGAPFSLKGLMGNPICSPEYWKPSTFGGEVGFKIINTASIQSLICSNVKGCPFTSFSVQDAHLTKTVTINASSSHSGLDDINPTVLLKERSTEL
The experiment in a line: Inhibition of ovine COX2 at 1 mM by colorimetric assay. The gist of the method:
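Ovine COX-2 was tested with a colorimetric screening kit. Enzyme, heme and assay buffer were preincubated 5 min at 25 °C with test sample added from a 1 mM solution. Colorimetric substrate and arachidonic acid were then added, followed by a further 5 min at 25 °C. Absorbance was read at 590 nm, and % activity = inhibitor-well/no-inhibitor-well absorbance × 100. Values are means of n = 2.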

Assay [4] addresses T2, Beta-glucuronidase (Homo sapiens) (UniProt P08236).
T2 sequence (whole entry): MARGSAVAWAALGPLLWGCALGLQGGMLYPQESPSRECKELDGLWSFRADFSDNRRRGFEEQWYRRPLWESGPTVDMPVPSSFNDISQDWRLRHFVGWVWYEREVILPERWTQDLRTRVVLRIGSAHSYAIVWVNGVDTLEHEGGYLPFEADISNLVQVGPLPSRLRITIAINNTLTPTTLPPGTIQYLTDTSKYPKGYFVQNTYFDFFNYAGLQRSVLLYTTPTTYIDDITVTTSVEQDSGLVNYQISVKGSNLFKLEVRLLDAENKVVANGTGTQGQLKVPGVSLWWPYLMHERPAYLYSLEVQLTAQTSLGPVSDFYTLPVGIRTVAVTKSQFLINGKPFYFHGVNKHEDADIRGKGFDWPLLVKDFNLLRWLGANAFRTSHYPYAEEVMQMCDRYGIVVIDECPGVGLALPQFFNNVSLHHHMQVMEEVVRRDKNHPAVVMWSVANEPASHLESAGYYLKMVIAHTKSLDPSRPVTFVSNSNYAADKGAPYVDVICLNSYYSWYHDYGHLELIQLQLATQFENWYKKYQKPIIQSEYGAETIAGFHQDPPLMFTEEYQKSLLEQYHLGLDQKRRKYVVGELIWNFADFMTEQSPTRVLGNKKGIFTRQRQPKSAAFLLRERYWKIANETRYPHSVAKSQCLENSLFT
The experiment in a line: Inhibition of beta-glucuronidase at 10 uM. The gist of the method: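 Test sample from a 1 mM stock in 0.1 M acetate buffer pH 7.4 was preincubated 5 min at 37 °C with 2.5 mM p-nitrophenyl β-D-glucopyranosiduronic acid. β-Glucuronidase was then added and the mixture incubated 30 min. The reaction was stopped with 0.5 N NaOH and read at 410 nm. Salicylic acid (1 mM) was the reference. Values are means of n = 2.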

In assay [5] the target is T3, Prostaglandin G/H synthase 1 (Ovis aries) (UniProt P05979).
T3 sequence (whole entry): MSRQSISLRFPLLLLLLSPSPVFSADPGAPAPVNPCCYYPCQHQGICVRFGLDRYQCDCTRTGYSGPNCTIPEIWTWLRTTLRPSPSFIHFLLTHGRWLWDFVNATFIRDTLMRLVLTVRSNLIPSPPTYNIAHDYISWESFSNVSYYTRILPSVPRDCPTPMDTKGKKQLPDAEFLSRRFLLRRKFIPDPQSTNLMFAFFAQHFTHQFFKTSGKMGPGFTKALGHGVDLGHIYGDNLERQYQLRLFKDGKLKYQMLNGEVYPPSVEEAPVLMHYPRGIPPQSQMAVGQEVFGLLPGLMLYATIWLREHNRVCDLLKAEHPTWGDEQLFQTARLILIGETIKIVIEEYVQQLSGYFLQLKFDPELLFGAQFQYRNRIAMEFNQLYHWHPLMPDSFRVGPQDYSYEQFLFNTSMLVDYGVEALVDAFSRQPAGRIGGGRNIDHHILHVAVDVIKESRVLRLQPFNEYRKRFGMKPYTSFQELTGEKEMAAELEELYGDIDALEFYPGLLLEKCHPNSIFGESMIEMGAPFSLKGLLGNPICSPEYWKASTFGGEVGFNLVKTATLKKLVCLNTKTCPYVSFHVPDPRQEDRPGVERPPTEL
The following applies: at 1 mM.

For the compound `COc1cc(OC)c(C(=O)/C=C/c2ccccc2F)c(O)c1CN1CCOCC1`, the Activity in assay [1] worked out at 19.2%. Besides, the inhibition (in general, the percentage by which the read-out fell short of the control) in assay [2] is 2%; in assay [3], 27.1%; in assay [4] it was 21.8%.
In the case of `COc1cc(OC)c(C(=O)/C=C/c2cccc(Cl)c2)c(O)c1CN1CCN(C)CC1`, in assay [1], the Activity amounted to 5.2%. Also, the inhibition in assay [2] was determined as 1.3%; in assay [3], 77.8%; in assay [4], 23.7%; in assay [5], 28.7%.
Turning to `O=C(O)c1ccccc1O`, the inhibition in assay [2] worked out at 89.2%; in assay [4], 23.3%.
For the compound `COc1cc(OC)c(C(=O)/C=C/c2ccccc2F)c(O)c1CN1CCCCC1`, the result in assay [1] was inactive. For the same compound, the inhibition worked out at 1.4% in assay [2], 19.9% in assay [3] and 56.6% in assay [4].
With `COc1cc(OC)c(C(=O)/C=C/c2cccc(Br)c2)c(O)c1CN1CCN(C)CC1`, the Activity in assay [1] amounted to 37%. For the same compound, the inhibition in assay [2] amounted to 1.4%; in assay [3], 33.3%; in assay [4] it was 75.4%.
Consider `COc1cc(OC)c(C(=O)/C=C/c2ccccc2Cl)c(O)c1CN1CCN(C)CC1`, for which the Activity in assay [1] was 10.8%. Moreover, the inhibition in assay [2] is 0.1%; in assay [3] it was 68.8%; in assay [4] it was 35.5%; in assay [5], 11.9%.
As for `COc1cc(OC)c(C(=O)/C=C/c2cccc(Cl)c2)c(O)c1CN1CCOCC1`, in assay [1], the Activity worked out at 21.9%. Further, the results for the inhibition in assay [2], in assay [3] and in assay [4] were 1.1%, 48.2% and 13.9%, respectively.
For `COc1cc(OC)c(C(=O)/C=C/c2cccc(Br)c2)c(O)c1CN1CCOCC1` the same measures were 10.1%, 1.2%, 22.4% and 29.3%.
In the case of `COc1cc(O)c(CN2CCCC2)c(O)c1C(=O)/C=C/c1ccccc1F`, the Activity in assay [1] is 32.9%. Also, the inhibition in assay [2] was found to be 1.2%; in assay [3] it was 21.4%. For the same compound, the inhibition entry in assay [4] was “inactive”.
As to `COc1cc(OC)c(C(=O)/C=C/c2ccccc2Cl)c(O)c1CN1CCCCC1`, the Activity in assay [1] was 18.4%. In addition, the inhibition in assay [2] was found to be 0.7%; in assay [3], 91.5%; in assay [4] it was 31.2%; in assay [5] it was 30.4%.
With `COc1cc(OC)c(C(=O)/C=C/c2cccc(F)c2)c(O)c1CN1CCN(C)CC1`, the Activity in assay [1] amounted to 18.4%. For the same compound, the inhibition entry in assay [2] was “inactive”. For the same compound, the inhibition came to 24.6% in assay [3] and 26.7% in assay [4].
For `COc1cc(OC)c(C(=O)/C=C/c2cccc(Cl)c2)c(O)c1CN1CCCC1`, in that order: 3.1%, 0.9%, 29.6% and 14.8%.
For `COc1cc(OC)c(C(=O)/C=C/c2ccccc2Br)c(O)c1CN1CCOCC1` the same measures were 16.7%, 1.6%, 42.3% and 32.8%.
For `COc1cc(OC)c(C(=O)/C=C/c2cccc(Br)c2)c(O)c1CN1CCCC1` the same measures were 35.7%, 1.3%, 19.9% and 59.8%.
Turning to `COc1cc(OC)c(C(=O)/C=C/c2cccc(Br)c2)c(O)c1CN1CCCCC1`, in assay [1], the Activity worked out at 33%. The inhibition in assay [2] is 2.8%; in assay [3], 87.5%; in assay [4], 15.4%; in assay [5], 21.7%.
On to `COc1cc(OC)c(C(=O)/C=C/c2cccc(F)c2)c(O)c1CN1CCOCC1`, for which the Activity in assay [1] came out at 24%. Also, the figures for the inhibition in assay [2], in assay [3] and in assay [4] were 19.5%, 38.9% and 10.8%, respectively.
For the compound `COc1cc(OC)c(C(=O)/C=C/c2cccc(Cl)c2)c(O)c1CN1CCCCC1`, the Activity in assay [1] is 20.9%. The inhibition was found to be 0.5% in assay [2], 87.9% in assay [3], 66% in assay [4] and 25.2% in assay [5].
As for `COc1cc(OC)c(C(=O)/C=C/c2cccc(F)c2)c(O)c1CN1CCCCC1`, in assay [1], the Activity was 14.6%. Besides, the figures for the inhibition in assay [3] and in assay [4] were 21.7% and 7.06%, respectively.
Take `O=c1c(O)c(-c2ccc(O)c(O)c2)oc2cc(O)cc(O)c12`: the Activity in assay [1] amounted to 86.3%.
`COc1cc(OC)c(C(=O)/C=C/c2ccccc2Br)c(O)c1CN1CCCC1`: the Activity in assay [1] turned out to be 25%. Moreover, the inhibition in assay [2] was found to be 1.5%; in assay [3] it was 20.4%; in assay [4], 34.7%.
For the compound `COc1cc(OC)c(C(=O)/C=C/c2ccccc2Br)c(O)c1CN1CCCCC1`, the Activity in assay [1] stood at 58.3%. In addition, the inhibition is 2.1% in assay [2], 69.8% in assay [3] and 39.9% in assay [4].
For `COc1cc(OC)c(C(=O)/C=C/c2ccccc2Cl)c(O)c1CN1CCCC1` the same measures were 7.89%, 0.8%, 42.5% and 32.4%.
Take `COc1cc(OC)c(C(=O)/C=C/c2ccccc2Br)c(O)c1CN1CCN(C)CC1`: the Activity in assay [1] was determined as 27.8%. Moreover, the inhibition in assay [2] amounted to 1.2%; in assay [3] it was 48.9%; in assay [4] it was 42%.
As to `CC(=O)Oc1ccccc1C(=O)O`, the inhibition in assay [3] is 35.1%.
For `COc1cc(OC)c(C(=O)/C=C/c2ccccc2F)c(O)c1CN1CCN(C)CC1`, in assay [1], the Activity amounted to 35.3%. The inhibition result in assay [2] and in assay [4] was “inactive” in each case. Further, the values for the inhibition in assay [3] and in assay [5] were 44.9% and 19.2%, respectively.
Regarding `COc1cc(OC)c(C(=O)/C=C/c2ccccc2Cl)c(O)c1CN1CCOCC1`, the Activity in assay [1] stood at 24.8%. Further, the inhibition result in assay [2] is “inactive”. The inhibition was determined as 25.6% in assay [3] and 48.1% in assay [4].
For `COc1cc(OC)c(C(=O)/C=C/c2cccc(F)c2)c(O)c1CN1CCCC1` the same measures were 11.7%, 1.3%, 21.4% and 19.4%.
